The results in this text go back to the RNAGym collection of RNA variant scans (doi:10.1126/science.aae0568).

B1: tRNA (parent)
chain: GUUCCGUUGGCGUAAUGGUAACGCGUCUCCCUCCUAAGGAGAAGACUGCGGGUUCGAGUCCCGUACGGAACG

Variants at the floor of the assay were thinned out.

This data set covers variants of B1. Put plainly: yeast fitness relative to wild type (ratio to wild type); higher = fitter; tRNA-Arg(CCU), competitive growth, 37 C, YPD. In outline: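 Gene amplicons from the start population and from each of six end populations were read by 100-nucleotide paired-end sequencing. Those end populations came from pooled Saccharomyces cerevisiae strains carrying tRNA-Arg(CCU) gene variants at the native locus, competed in YPD at 37°C for 24 hours. Fitness relative to wild type was worked out from changes in genotype frequencies. Genotypes needed ≥ 100 starting reads, and estimates < 0.5 were set to 0.5.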
Turning to G41A A57U, the yeast fitness worked out at 0.759. For G41A U64C A65C the value was no more than 0.5. In the case of A42C A45C G48A G58A C61U A70G, the yeast fitness was no more than 0.5.

A42C G67C: the yeast fitness amounted to 0.829. With A42C G67U the figure was 0.811; with A42C G63U, 0.72; with A42C G63A, 0.818.

Turning to A40G U47A C66G, the yeast fitness is 0.705. As to A40U C55A G56C, the yeast fitness is no more than 0.5. With G41C G51A, the yeast fitness was 0.844. Take A42C A43G G63A: the yeast fitness turned out to be 0.599. For A40G G44A G63C, the yeast fitness is no more than 0.5. With A42C C62G the figure was 0.704.

With G41C C55U G67C, the yeast fitness is no more than 0.5. As to A40U A57C G67A A69U, the yeast fitness is no more than 0.5. For A40U G48A the value was 0.826; for A40U G48C C55U C61G, 0.522.

In the case of A40U A42C G44A G51A, the yeast fitness was no more than 0.5.

As for G41A C61G, the yeast fitness was 0.685. For G41A A42U U59G the value was no more than 0.5; for A42C U47G C49U, no more than 0.5; for G41A C60G A70G, 0.542. On to G41C A42G G51A G68C, for which the yeast fitness was no more than 0.5. For A42C G51C the value was 0.553; for A42C G67C A70U, 0.505.

In the case of G41C A65U, the yeast fitness came to 0.858. For G41C A65G the value was 0.905; for G41C C55G C66G, no more than 0.5; for G41A C60G C61G C62U, 0.682. With A42C U64C the figure was 0.882.

Regarding A40U G68C, the yeast fitness is 0.741. For G41A U47C U53A the value was no more than 0.5.

As for A40G C62A A70C, the yeast fitness worked out at 0.595. For A42C C55U C62U, the yeast fitness was 0.509. With A42G A43C A70U the figure was 0.745. Take A40U G48C C49U: the yeast fitness worked out at 0.586. With A42C C46G G52A the figure was no more than 0.5; with A42C A45C G52C A69U, no more than 0.5; with G41A C49A C66A, no more than 0.5. Consider G41U G51C, for which the yeast fitness was 0.565. As for G41C U47C, the yeast fitness is 0.937. On to G41C U47A, for which the yeast fitness is 0.654.

Take G41A A42C G50C: the yeast fitness is 0.622. For A42C G68C A69U the value was no more than 0.5. Turning to G41A A45U G56C, the yeast fitness came to 0.546.

For the variant G41C C55G, the yeast fitness is 0.621. With G41U the figure was 0.988; with G41C, 0.967; with G41A, 1. Regarding G41A A43G C60G A65G, the yeast fitness came to 0.571. For G41A A69U the value was 0.914; for G41A A69C, 0.801. With G41A G52C the figure was 0.542; with G41A G52A, 0.79. With G41C G50C C60U, the yeast fitness was no more than 0.5. With A40G G52A A65U the figure was no more than 0.5; with G41A G67A, 0.663. On to G41A C60A, for which the yeast fitness worked out at 0.667.

Take A40G C46A G68C: the yeast fitness stood at 0.633. For A42C A43G C55G G68C the value was no more than 0.5; for G41A U54C, 0.814; for A40U G41A, 0.71.

Consider A42C A43C A69U, for which the yeast fitness worked out at 0.819. Take A42C C49A G67C: the yeast fitness was no more than 0.5. With A40G A57U C60U A70G the figure was 0.624.

Consider A40G G52A U53A C66U, for which the yeast fitness is no more than 0.5.

With A42C A65G, the yeast fitness is 0.922.

With A42C A65C, the yeast fitness came to 0.942. Turning to A42C A65U, the yeast fitness came out at 0.784.

Consider A42C C62G G67C, for which the yeast fitness is no more than 0.5.

In the case of G41C C61U G67A, the yeast fitness was no more than 0.5. Regarding A40U A43G, the yeast fitness was 0.788. As to A40U A43C, the yeast fitness was found to be 1.

For the variant A40U A43U, the yeast fitness amounted to 1.11. For G41A C60G A65G, the yeast fitness worked out at 0.62. Take G41A C46A U47C: the yeast fitness came out at 1.06. As to G41A C60G C62A A65G, the yeast fitness is no more than 0.5. As for G41U C66U, the yeast fitness was found to be 0.845. With G41A G63A A70C the figure was 0.753; with G41A G63C C66A, no more than 0.5. As to G41A C49G A65G, the yeast fitness was 0.546. With A40G G50A C61G the figure was 0.584; with G41C G58A, 0.948; with G41C G58C, 0.762.

As for A40G U53C, the yeast fitness worked out at 0.827. For A42C C62G A65C the value was 0.544. With A40G C61G U64C the figure was no more than 0.5. For A40U A45U G48A C55U C66U the value was no more than 0.5. Regarding G41A C55A U59A, the yeast fitness came out at 0.613. For G41C C46A, the yeast fitness stood at 0.982. As to G41C C60G G68A, the yeast fitness is no more than 0.5.

Regarding G41A U47G, the yeast fitness was 0.655. For A42G A43G A45U the value was 0.722. A40G A57G: the yeast fitness is 0.969. Regarding G41A U47A A70G, the yeast fitness is 0.571.

As for A40U C49G G56C A69C, the yeast fitness is no more than 0.5. With A40G C49G U53C A57C A69U the figure was no more than 0.5; with A40U A57G, 0.881; with A40U A57C, 0.744. With G41C G48A C66A the figure was 0.583. Turning to G41A U47C C61G C62U, the yeast fitness was no more than 0.5. For the variant A42C A43C, the yeast fitness amounted to 1.02. For A42C A43G the value was 0.885; for A42C A43U, 0.779. For G41A C60G A65G G68A the value was no more than 0.5. With A42G A45C G48C C66U the figure was no more than 0.5; with A40G G58A A70U, 0.61. Turning to A40G G58A A70C, the yeast fitness is 0.593. With G41C A42G the figure was 0.804; with A40G C61U U64G A69U, no more than 0.5.

As for G41A A57C C62A, the yeast fitness is no more than 0.5. A40G U54C: the yeast fitness is 0.955.

Turning to A40G U54A, the yeast fitness amounted to 0.551. With G41C U64A, the yeast fitness came out at 0.67. For G41C U64C the value was 0.896. With A42C G48C C49A the figure was no more than 0.5.

On to G41C A45U C55U, for which the yeast fitness is no more than 0.5. With A40U U59C, the yeast fitness is 0.913. For the variant A40U U59G, the yeast fitness amounted to 0.815. As to G41A U47A G48C, the yeast fitness is 0.6. As for A40U U47C C66A, the yeast fitness worked out at 0.611.

As for G41C A42U U64C, the yeast fitness was 0.82. For the variant A42G A43C A69G, the yeast fitness is 0.835. Consider A42C A57U C61U, for which the yeast fitness is no more than 0.5. For A40U G58A the value was 0.92. With G41C A45U G67C the figure was 0.607; with G41A G44C, 0.671.

For A42C U64C A70U, the yeast fitness was determined as 1.12. As to G41A G48A, the yeast fitness came out at 0.944. For G41C G50C the value was 0.695; for G41C G50A, 0.703; for A42C U47A G52A, no more than 0.5. For A40U A42U A65C the value was 0.747; for A40G A45G U53A, no more than 0.5. In the case of A42G A43U G44C A65C, the yeast fitness was no more than 0.5. For A40G U53A C55G, the yeast fitness was no more than 0.5.

With G41C G63A, the yeast fitness was determined as 0.852. For the variant G41C G63C, the yeast fitness was 0.727. For G41A A70G the value was 0.924; for A40G A57C C62U, no more than 0.5; for A42G A43U U47G C61G G67A, no more than 0.5. With A42G A45G A65U the figure was 0.635; with A40U C55A A57U, no more than 0.5; with A40U G63C U64C, 0.53.

A40G A70G: the yeast fitness turned out to be 1.09. With A40G A70U the figure was 0.891; with A42G A43G, 0.766; with G41C C55A A69C, 0.529. For G41A C61G C66U the value was no more than 0.5. For A40U A45U A57U the value was 0.611. In the case of A40U U47C, the yeast fitness stood at 0.869.

In the case of A40U C55U G68A, the yeast fitness was no more than 0.5. With G41A G50A the figure was 0.807; with A40U C46U, 1.08. With A40G C46A G67A the figure was 0.563. With A40G C46A C62U the figure was 0.734; with A42C C46U, 0.969; with G41C C60U G67A, no more than 0.5. Take G41A C46U C49A: the yeast fitness is no more than 0.5. For the variant G41C C55A C66U A69C, the yeast fitness is no more than 0.5. For G41C U59C the value was 0.933; for A40G A45U G56A, 0.601; for A40G U47G, 0.595. Turning to A40G U47A, the yeast fitness came out at 0.848. In the case of A40G U47C, the yeast fitness came out at 0.788. Take A42C C60G: the yeast fitness was determined as 0.608.

As to A42C C60A, the yeast fitness came to 0.672.
